Columns and labels:
Blood = test: Antiinflammatory activity in human whole blood assessed as inhibition of LPS-induced TNFalpha production after 3.5 hrs by ELISA; assay type: functional
Method in brief: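 Human whole blood, diluted 1:1 in serum-free RPMI with L-glutamine, Pen-Strep and HEPES, is preincubated with compound for 1 h at 37 °C. It is then stimulated with LPS. Supernatant is harvested after 3.5 h incubation, and TNF-α concentration is measured by ELISA.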

[1] = biological target: Disintegrin and metalloproteinase domain-containing protein 17 (Homo sapiens, UniProt P78536); test: Inhibition of TACE
[2] = Clearance in monkey at 1 mg/kg, iv; assay type: ADME, organism-based, Macaca mulatta; parameters: dose 1 mg/kg, route intravenous; conditions: rhesus monkey, in vivo
[3] = Oral bioavailability in dog at 5 mg/kg; assay type: ADME, organism-based, Canis lupus familiaris; conditions: in vivo
[4] = Clearance in rat at 3 mg/kg, iv; assay type: ADME, organism-based; parameters: dose 3 mg/kg, route intravenous; conditions: in vivo
[5] = AUC in rat at 10 mg/kg, po; assay type: ADME, organism-based; parameters: dose 10 mg/kg, route oral; conditions: plasma
Method in brief: (§1)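 Compound dosed as its Na+ salt, intravenously or orally, at the dose given in each line. AUC is reported in uM.h.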

[6] = Half life in rat at 3 mg/kg, iv; assay type: ADME, organism-based; parameters: dose 3 mg/kg, route intravenous; conditions: in vivo
[7] = Tmax in monkey at 3 mg/kg, po; assay type: ADME, organism-based, Macaca mulatta; parameters: dose 3 mg/kg, route oral; conditions: rhesus monkey, in vivo
[8] = AUC in rat at 3 mg/kg, iv; assay type: ADME, organism-based; parameters: dose 3 mg/kg, route intravenous; conditions: plasma; method in brief: as §1
[9] = Oral bioavailability in monkey at 3 mg/kg; assay type: ADME, organism-based, Macaca mulatta; conditions: rhesus monkey, in vivo
[10] = biological target: Matrix metalloproteinase-9 (Homo sapiens, UniProt P14780); test: Inhibition of MMP9
[11] = AUC in monkey at 1 mg/kg, iv; assay type: ADME, organism-based, Macaca mulatta; parameters: dose 1 mg/kg, route intravenous; conditions: rhesus monkey, plasma; method in brief: as §1
[12] = Tmax in rat at 10 mg/kg, po; assay type: ADME, organism-based; parameters: dose 10 mg/kg, route oral; conditions: in vivo
[13] = Oral bioavailability in rat at 10 mg/kg; assay type: ADME, organism-based; conditions: in vivo
[14] = Tmax in dog at 5 mg/kg, po; assay type: ADME, organism-based, Canis lupus familiaris; parameters: dose 5 mg/kg, route oral; conditions: in vivo
[15] = biological target: T1, Disintegrin and metalloproteinase domain-containing protein 10 (Homo sapiens, UniProt O14672); test: Inhibition of ADAM10
T1 sequence (O14672 whole entry): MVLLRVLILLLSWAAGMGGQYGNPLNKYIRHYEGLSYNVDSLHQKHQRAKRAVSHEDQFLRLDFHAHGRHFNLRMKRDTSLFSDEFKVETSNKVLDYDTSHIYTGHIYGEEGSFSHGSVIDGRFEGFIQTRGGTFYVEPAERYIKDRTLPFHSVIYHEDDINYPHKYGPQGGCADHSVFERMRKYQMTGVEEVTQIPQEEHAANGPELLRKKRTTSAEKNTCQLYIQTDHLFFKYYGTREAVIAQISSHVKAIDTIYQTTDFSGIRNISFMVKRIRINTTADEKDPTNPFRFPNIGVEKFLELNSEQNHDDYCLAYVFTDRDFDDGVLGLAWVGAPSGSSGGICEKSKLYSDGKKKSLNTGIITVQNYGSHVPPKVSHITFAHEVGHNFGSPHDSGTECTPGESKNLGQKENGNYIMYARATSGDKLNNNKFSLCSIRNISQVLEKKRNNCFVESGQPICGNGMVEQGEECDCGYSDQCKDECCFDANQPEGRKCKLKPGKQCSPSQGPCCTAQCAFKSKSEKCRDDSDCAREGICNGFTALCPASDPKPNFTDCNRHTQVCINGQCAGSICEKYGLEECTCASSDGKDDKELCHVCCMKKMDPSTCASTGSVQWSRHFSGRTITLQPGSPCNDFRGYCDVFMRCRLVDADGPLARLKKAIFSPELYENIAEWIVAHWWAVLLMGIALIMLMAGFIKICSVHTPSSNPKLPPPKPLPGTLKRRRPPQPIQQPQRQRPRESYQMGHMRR

[16] = AUC in monkey at 3 mg/kg, po; assay type: ADME, organism-based, Macaca mulatta; parameters: dose 3 mg/kg, route oral; conditions: rhesus monkey, plasma; method in brief: as §1
Stromelysin-1 = Stromelysin-1 (Homo sapiens, UniProt P08254); test: Inhibition of MMP3
[17] = AUC in dog at 5 mg/kg, po; assay type: ADME, organism-based, Canis lupus familiaris; parameters: dose 5 mg/kg, route oral; conditions: plasma
[18] = Half life in monkey at 1 mg/kg, iv; assay type: ADME, organism-based, Macaca mulatta; parameters: dose 1 mg/kg, route intravenous; conditions: rhesus monkey, in vivo
Interstitial collagenase = biological target: T2, Interstitial collagenase (Homo sapiens, UniProt P03956); test: Inhibition of MMP1
T2 sequence (P03956 whole entry): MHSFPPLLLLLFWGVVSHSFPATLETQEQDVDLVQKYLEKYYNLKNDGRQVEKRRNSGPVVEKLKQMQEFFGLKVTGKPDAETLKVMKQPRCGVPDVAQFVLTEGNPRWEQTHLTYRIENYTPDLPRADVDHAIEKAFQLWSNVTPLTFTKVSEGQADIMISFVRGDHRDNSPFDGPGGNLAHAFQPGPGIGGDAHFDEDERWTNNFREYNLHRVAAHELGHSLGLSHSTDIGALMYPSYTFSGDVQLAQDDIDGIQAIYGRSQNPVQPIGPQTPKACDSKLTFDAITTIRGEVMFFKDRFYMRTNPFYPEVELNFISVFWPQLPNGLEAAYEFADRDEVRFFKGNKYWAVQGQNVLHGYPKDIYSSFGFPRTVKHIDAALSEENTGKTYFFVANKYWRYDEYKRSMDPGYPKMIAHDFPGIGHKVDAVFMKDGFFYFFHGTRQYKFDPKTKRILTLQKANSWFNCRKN

[19] = AUC in dog at 0.5 mg/kg, iv; assay type: ADME, organism-based, Canis lupus familiaris; parameters: dose 0.5 mg/kg, route intravenous; conditions: plasma
Matrilysin = biological target: T3, Matrilysin (Homo sapiens, UniProt P09237); test: Inhibition of MMP7
T3 sequence (P09237 whole entry): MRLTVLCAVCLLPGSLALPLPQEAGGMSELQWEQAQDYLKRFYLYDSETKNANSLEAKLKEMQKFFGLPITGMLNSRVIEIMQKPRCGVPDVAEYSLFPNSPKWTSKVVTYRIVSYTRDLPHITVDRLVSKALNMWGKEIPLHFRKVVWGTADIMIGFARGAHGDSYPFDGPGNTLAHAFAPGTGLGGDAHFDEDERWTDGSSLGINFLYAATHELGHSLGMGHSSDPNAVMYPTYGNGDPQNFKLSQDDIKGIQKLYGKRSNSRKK

Collagenase 3 = Collagenase 3 (Homo sapiens, UniProt P45452); test: Inhibition of MMP13
[20] = Clearance in dog at 0.5 mg/kg, iv; assay type: ADME, organism-based, Canis lupus familiaris; parameters: dose 0.5 mg/kg, route intravenous; conditions: in vivo
[21] = Half life in dog at 0.5 mg/kg, iv; assay type: ADME, organism-based, Canis lupus familiaris; parameters: dose 0.5 mg/kg, route intravenous; conditions: in vivo
[22] = biological target: 72 kDa type IV collagenase (Homo sapiens, UniProt P08253); test: Inhibition of MMP2
Sequence of 72 kDa type IV collagenase (P08253 whole entry): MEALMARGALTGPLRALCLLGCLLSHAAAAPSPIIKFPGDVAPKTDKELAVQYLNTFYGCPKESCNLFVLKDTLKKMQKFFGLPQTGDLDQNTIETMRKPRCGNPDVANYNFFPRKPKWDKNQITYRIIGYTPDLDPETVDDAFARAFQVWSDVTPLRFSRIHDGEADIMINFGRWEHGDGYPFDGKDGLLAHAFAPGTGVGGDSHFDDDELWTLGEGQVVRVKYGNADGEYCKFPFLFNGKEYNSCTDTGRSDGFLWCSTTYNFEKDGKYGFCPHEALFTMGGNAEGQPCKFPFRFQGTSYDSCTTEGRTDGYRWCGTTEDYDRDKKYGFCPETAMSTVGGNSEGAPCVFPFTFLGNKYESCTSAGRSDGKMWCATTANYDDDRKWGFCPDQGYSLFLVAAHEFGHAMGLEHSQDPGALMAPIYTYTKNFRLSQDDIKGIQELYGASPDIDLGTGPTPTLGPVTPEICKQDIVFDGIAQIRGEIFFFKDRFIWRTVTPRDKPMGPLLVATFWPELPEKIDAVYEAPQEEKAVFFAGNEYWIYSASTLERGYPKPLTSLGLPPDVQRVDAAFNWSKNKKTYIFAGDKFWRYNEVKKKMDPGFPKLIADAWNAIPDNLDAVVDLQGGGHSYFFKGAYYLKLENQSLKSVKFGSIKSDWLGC

Sequence of Disintegrin and metalloproteinase domain-containing protein 17 (P78536 whole entry, the tested form may be a part): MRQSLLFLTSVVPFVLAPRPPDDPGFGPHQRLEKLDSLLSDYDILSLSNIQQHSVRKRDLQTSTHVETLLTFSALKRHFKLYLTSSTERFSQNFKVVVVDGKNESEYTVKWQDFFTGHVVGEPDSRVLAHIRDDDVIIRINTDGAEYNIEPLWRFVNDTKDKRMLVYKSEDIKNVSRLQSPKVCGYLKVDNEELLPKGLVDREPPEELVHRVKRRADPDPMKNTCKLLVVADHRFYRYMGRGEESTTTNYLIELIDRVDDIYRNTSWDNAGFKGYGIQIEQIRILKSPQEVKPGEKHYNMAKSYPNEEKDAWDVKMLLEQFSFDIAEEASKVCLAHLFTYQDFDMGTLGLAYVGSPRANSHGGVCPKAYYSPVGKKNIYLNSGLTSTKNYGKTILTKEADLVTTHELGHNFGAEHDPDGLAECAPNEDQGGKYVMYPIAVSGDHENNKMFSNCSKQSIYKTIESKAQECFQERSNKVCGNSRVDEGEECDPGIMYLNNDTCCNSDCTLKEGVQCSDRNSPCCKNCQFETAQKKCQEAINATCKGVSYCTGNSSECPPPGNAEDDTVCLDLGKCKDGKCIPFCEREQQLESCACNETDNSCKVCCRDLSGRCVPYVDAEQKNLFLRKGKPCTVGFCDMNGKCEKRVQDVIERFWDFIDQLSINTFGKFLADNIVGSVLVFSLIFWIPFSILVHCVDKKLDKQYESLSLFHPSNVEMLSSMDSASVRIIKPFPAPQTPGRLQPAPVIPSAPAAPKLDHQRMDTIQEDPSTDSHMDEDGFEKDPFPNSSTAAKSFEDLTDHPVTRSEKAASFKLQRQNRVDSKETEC
Sequence of Matrix metalloproteinase-9 (P14780 whole entry): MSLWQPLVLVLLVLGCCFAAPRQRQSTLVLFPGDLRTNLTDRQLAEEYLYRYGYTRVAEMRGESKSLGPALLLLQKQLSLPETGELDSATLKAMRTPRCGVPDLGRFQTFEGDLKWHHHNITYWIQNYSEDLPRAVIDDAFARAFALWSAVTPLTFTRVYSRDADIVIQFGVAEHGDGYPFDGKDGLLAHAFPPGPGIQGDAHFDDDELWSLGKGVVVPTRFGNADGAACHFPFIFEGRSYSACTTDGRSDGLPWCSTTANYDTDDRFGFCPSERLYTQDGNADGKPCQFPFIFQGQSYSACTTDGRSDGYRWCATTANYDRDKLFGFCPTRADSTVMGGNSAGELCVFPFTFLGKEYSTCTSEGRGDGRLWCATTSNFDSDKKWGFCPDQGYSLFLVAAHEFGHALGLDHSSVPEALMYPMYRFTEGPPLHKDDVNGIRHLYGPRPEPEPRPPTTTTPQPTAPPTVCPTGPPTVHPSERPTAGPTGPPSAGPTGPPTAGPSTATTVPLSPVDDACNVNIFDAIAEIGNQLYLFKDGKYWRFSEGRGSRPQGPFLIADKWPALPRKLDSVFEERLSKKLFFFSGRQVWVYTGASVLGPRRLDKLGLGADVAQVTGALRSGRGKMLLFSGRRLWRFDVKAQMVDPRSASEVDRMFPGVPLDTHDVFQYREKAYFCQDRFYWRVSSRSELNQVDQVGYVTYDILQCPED
Sequence of Stromelysin-1 (P08254 whole entry): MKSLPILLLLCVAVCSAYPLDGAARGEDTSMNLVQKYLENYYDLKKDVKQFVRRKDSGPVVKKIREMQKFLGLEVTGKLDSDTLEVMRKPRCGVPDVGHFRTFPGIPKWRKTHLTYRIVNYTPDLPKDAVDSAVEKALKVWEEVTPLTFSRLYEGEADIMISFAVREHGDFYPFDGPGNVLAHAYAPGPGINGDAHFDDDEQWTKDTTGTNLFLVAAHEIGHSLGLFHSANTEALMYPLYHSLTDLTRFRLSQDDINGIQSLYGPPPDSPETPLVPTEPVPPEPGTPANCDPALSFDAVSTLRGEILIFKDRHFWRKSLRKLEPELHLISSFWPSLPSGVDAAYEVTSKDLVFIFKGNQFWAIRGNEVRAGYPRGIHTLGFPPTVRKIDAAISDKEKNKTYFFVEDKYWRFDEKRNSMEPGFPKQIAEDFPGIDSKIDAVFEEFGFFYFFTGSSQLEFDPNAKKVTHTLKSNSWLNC

## CCN1CCN(/C(=N\O)c2ccc(C#C[C@]3(CN4Cc5ccc(OC)cc5C4=O)NC(=O)NC3=O)cn2)CC1
Blood
  Activity: 87 nM
[1]
  Ki: 0.18 nM

## COc1ccc2c(c1)C(=O)N(C[C@@]1(C#Cc3ccc(/C(=N/O)N4CCN(C)CC4)cc3)NC(=O)NC1=O)C2
Blood
  Activity: 33 nM
[1]
  Ki: 0.22 nM

## COc1ccc2c(c1)C(=O)N(C[C@@]1(C#Cc3ccc([C@H](C)N)cc3)NC(=O)NC1=O)C2
Blood
  Activity: 621 nM
[1]
  Ki: 2.35 nM

## COc1ccc2c(c1)C(=O)N(C[C@@]1(C#Cc3cccnc3)NC(=O)NC1=O)C2
[2]
  clearance: 217 mL/min/kg
[3]
  bioavailability: 9%
[4]
  clearance: 317 mL/min/kg
[5]
  AUC: 4 µM·h
[6]
  half-life: 2.2 h
[7]
  Tmax: 1.2 h
Blood
  Activity: 220 nM
[8]
  AUC: 7.3 µM·h
[9]
  bioavailability: 23%
[1]
  Ki: 0.62 nM
[10]
  IC50: 1010 nM
[11]
  AUC: 3.8 µM·h
[12]
  Tmax: 2.2 h
[13]
  bioavailability: 15%
[14]
  Tmax: 6 min
[15]
  IC50: 22 nM
[16]
  AUC: 2.6 µM·h
Stromelysin-1
  IC50: 5800 nM
[17]
  AUC: 1.1 µM·h
[18]
  half-life: 2.4 h
Interstitial collagenase
  IC50: 5200 nM
[19]
  AUC: 1.3 µM·h
Matrilysin
  IC50: > 40000 nM
Collagenase 3
  IC50: 2920 nM
[20]
  clearance: 317 mL/min/kg
[21]
  half-life: 0.9 h
[22]
  IC50: 431 nM

## COc1ccc2c(c1)C(=O)N(C[C@@]1(C#Cc3ccccc3F)NC(=O)NC1=O)C2
Blood
  Activity: 617 nM
[1]
  Ki: 0.13 nM

## COc1ccc2c(c1)C(=O)N(C[C@@]1(C#Cc3cccc(C)c3)NC(=O)NC1=O)C2
Blood
  Activity: 5148 nM
[1]
  Ki: 0.72 nM

## COc1ccc2c(c1)C(=O)N(C[C@@]1(C#Cc3ccc4[nH]cnc4c3)NC(=O)NC1=O)C2
Blood
  Activity: 211 nM
[1]
  Ki: 0.6 nM

## COc1ccc2c(c1)C(=O)N(C[C@@]1(C#Cc3ccc(CC4CCN(C)CC4)nc3)NC(=O)NC1=O)C2
Blood
  Activity: 195 nM
[1]
  Ki: 0.47 nM

## COc1ccc2c(c1)C(=O)N(C[C@@]1(C#Cc3ccc4[nH]ccc4c3)NC(=O)NC1=O)C2
Blood
  Activity: 751 nM
[1]
  Ki: 0.17 nM

## CCN1CCN(Cc2ccc(C#C[C@]3(CN4Cc5ccc(OC)cc5C4=O)NC(=O)NC3=O)cc2)CC1
Blood
  Activity: 239 nM
[1]
  Ki: 0.29 nM

## COc1ccc2c(c1)C(=O)N(C[C@@]1(C#Cc3ccc(C(N)=O)cc3)NC(=O)NC1=O)C2
Blood
  Activity: 165 nM
[1]
  Ki: 0.56 nM

## COc1ccc2c(c1)C(=O)N(C[C@@]1(C#Cc3ccccc3C(N)=O)NC(=O)NC1=O)C2
Blood
  Activity: 5311 nM
[1]
  Ki: 2.78 nM

## COc1ccc2c(c1)C(=O)N(C[C@@]1(C#Cc3ccc4cc[nH]c4c3)NC(=O)NC1=O)C2
Blood
  Activity: 2965 nM
[1]
  Ki: 0.19 nM

## COc1ccc2c(c1)C(=O)N(C[C@@]1(C#Cc3ccc4[nH]c(=O)[nH]c4c3)NC(=O)NC1=O)C2
Blood
  Activity: 240 nM
[1]
  Ki: 0.53 nM

## COc1ccc2c(c1)C(=O)N(C[C@@]1(C#Cc3ccc(C(=O)NC4CC4)cc3)NC(=O)NC1=O)C2
Blood
  Activity: 487 nM
[1]
  Ki: 2.55 nM

## COc1ccc2c(c1)C(=O)N(C[C@@]1(C#Cc3cnc4[nH]cnc4c3)NC(=O)NC1=O)C2
Blood
  Activity: 193 nM
[1]
  Ki: 0.92 nM

## COc1ccc2c(c1)C(=O)N(C[C@@]1(C#Cc3cccc(C#N)c3)NC(=O)NC1=O)C2
Blood
  Activity: 273 nM
[1]
  Ki: 0.06 nM

## CCN1CCN(c2ccc(O)c(-c3ccc(C#C[C@]4(CN5Cc6ccc(OC)cc6C5=O)NC(=O)NC4=O)cc3F)n2)CC1
Blood
  Activity: 40 nM
[1]
  Ki: 0.1 nM

## COc1ccc2c(c1)C(=O)N(C[C@@]1(C#Cc3ccc(/C=N/O)cc3)NC(=O)NC1=O)C2
Blood
  Activity: 167 nM
[1]
  Ki: 0.16 nM

## COc1ccc2c(c1)C(=O)N(C[C@@]1(C#Cc3ccc(C(C)=O)cc3)NC(=O)NC1=O)C2
Blood
  Activity: 352 nM
[1]
  Ki: 0.5 nM

## COc1ccc2c(c1)C(=O)N(C[C@@]1(C#Cc3ccccc3)NC(=O)NC1=O)C2
Blood
  Activity: 784 nM
[1]
  Ki: 0.14 nM

## CCN1CCN(/C(=N\O)c2ccc(C#C[C@]3(CN4Cc5ccc(OC)cc5C4=O)NC(=O)NC3=O)cc2)CC1
Blood
  Activity: 20 nM
[1]
  Ki: 0.16 nM

## COc1ccc2c(c1)C(=O)N(C[C@@]1(C#Cc3ccc(-c4ncccc4O)cc3)NC(=O)NC1=O)C2
Blood
  Activity: 117 nM
[1]
  Ki: 0.07 nM

## COc1ccc(C#C[C@]2(CN3Cc4ccc(OC)cc4C3=O)NC(=O)NC2=O)cc1
Blood
  Activity: 1332 nM
[1]
  Ki: 0.41 nM

## COc1ccc2c(c1)C(=O)N(C[C@@]1(C#Cc3ccc4cnn(C)c4c3)NC(=O)NC1=O)C2
Blood
  Activity: 10400 nM
[1]
  Ki: 0.52 nM

## COc1ccc2c(c1)C(=O)N(C[C@@]1(C#Cc3cccc(C(N)=O)c3)NC(=O)NC1=O)C2
[1]
  Ki: 0.85 nM

## COc1ccc2c(c1)C(=O)N(C[C@@]1(C#Cc3ccccc3C)NC(=O)NC1=O)C2
Blood
  Activity: 3142 nM
[1]
  Ki: 2 nM

## COc1ccc2c(c1)C(=O)N(C[C@@]1(C#Cc3cccc(C(C)C)c3)NC(=O)NC1=O)C2
Blood
  Activity: 19000 nM
[1]
  Ki: 0.5 nM

## COc1ccc2c(c1)C(=O)N(C[C@@]1(C#Cc3ccc(F)cc3)NC(=O)NC1=O)C2
Blood
  Activity: 1675 nM
[1]
  Ki: 0.26 nM

## COc1ccc2c(c1)C(=O)N(C[C@@]1(C#Cc3cccc(F)c3)NC(=O)NC1=O)C2
Blood
  Activity: 873 nM
[1]
  Ki: 0.2 nM
